Measurements as given in ChEMBL document CHEMBL4673206, “Truncated Latrunculins as Actin Inhibitors Targeting Plasmodium falciparum Motility and Host Cell Invasion” (J Med Chem, 2016).

What was measured:
[1] = Inhibition of actin polymerisation in trophozoite-stage of plasmodium falciparum infected in human erythrocytes assessed as parasite growth inhibition measured after 72 hrs by SYBR dye based FACSort flow cytometry analysis; type: cell-based
How it was run: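 Mature pigmented trophozoites at 0.1% parasitemia, 2% hematocrit, exposed to compound over two invasion cycles for 72 h at 37°C. Fixed with 0.25% glutaraldehyde for 1 h at room temperature, washed, stained with SYBR green, and counted by flow cytometry. Triplicate wells.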

[2] = Selectivity index, ratio of CC50 for cytotoxicity against human HepG2 cells to EC50 for inhibition of actin polymerisation in trophozoite-stage of plasmodium falciparum; type: toxicity, cell-based; conditions: read-out: Ratio CC50/EC50
[3] = Selectivity index, ratio of CC50 for cytotoxicity against human HEK293 cells to EC50 for inhibition of actin polymerisation in trophozoite-stage of plasmodium falciparum; type: toxicity, cell-based; conditions: read-out: Ratio CC50/EC50
HepG2 = assay: Cytotoxicity against human HepG2 cells assessed as reduction in cell viability incubated for 24 hrs by resazurin staining based assay; conditions: hepg2, 24 h
How it was run: (§1)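 HEK293 and HepG2 seeded at 3000 and 5000 cells/well in DMEM with 10% FBS and left to attach 24 h (37°C, 5% CO2). Compounds added as a 1:3 serial dilution from 100 µM top concentration (0.5% DMSO final, 5% FBS final) for 24 h. Resazurin 10 µM added, 3 h, fluorescence at 560/590. Viability normalised to untreated and 100 µM tamoxifen wells; triplicate wells.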

HEK293 = assay: Cytotoxicity against HEK293 cells assessed as reduction in cell viability incubated for 24 hrs by resazurin staining based assay; conditions: human, hek293, 24 h; how it was run: as §1
[4] = Inhibition of actin polymerisation in Toxoplasma gondii RH infected in human HFF cells assessed as reduction in invasion incubated for 20 mins prior to infection in HFF cells followed by 1 hr incubation under 5% CO2 and subsequent incubation for 72 hrs in DMEM medium 5% CO2 by crystal violet staining based analysis
G-actin polymerization [5] = assay: Inhibition of KMEI-induced pyrene-labelled G-actin polymerization (unknown origin) at 100 uM preincubated for 1 min followed by KMEI addition and measured at 15 secs interval for 90 mins by spectrofluorimetric analysis relative to control; conditions: human, time 91 min
How it was run: (§2)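 Converted to Mg2+ form with EGTA/MgCl2 for 2 min at room temperature; final actin 2.5 µM. Compound in DMSO added for 1 min, then polymerisation started with KMEI (50 mM KCl, 10 mM imidazole pH 7, 1 mM MgCl2, 1 mM EGTA). Fluorescence ex 365/em 407 nm read every 15 s for 90 min; triplicate.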

G-actin polymerization [6] = assay: Inhibition of KMEI-induced pyrene-labelled G-actin polymerization (unknown origin) at 10 uM preincubated for 1 min followed by KMEI addition and measured at 15 secs interval for 90 mins by spectrofluorimetric analysis relative to control; conditions: human, time 91 min; how it was run: as §2

Question: With `COc1ccc(CN2C(=O)SC[C@H]2C2(OC)CC(O)CCO2)cc1` (stereo not given in full) as the compound, how does the EC50 [1] read?
Answer: > 100 µM

Question: Which EC50 [1] does the source give for `COc1ccc(CN2C(=O)SC[C@H]2C2(OC)CC(OC(=O)c3ccc(I)cc3)CCO2)cc1` (mixture of isomers) here?
Answer: 49 µM

Question: Which EC50 [1] does the source give for `COc1ccc(CN2C(=O)SC[C@H]2C2(OC)CC(OC(=O)c3cc(C)ccc3-c3cccs3)CCO2)cc1` (mixture of isomers) here?
Answer: 10 µM

Question: Which EC50 [1] does the source give for `COc1ccc(CN2C(=O)SC[C@H]2C2(OC)CC(OC(=O)c3ccco3)CCO2)cc1` (mixture of isomers) here?
Answer: 62 µM

Question: With `COc1ccc(CN2C(=O)SC[C@H]2C2(OC)CC(OC(=O)c3ccc(C)cc3-c3ccccc3)CCO2)cc1` (mixture of isomers) as the compound, how does the EC50 [1] read?
Answer: 13 µM

Question: What does the source list for `CCCCC(=O)OC1CCOC(OC)([C@@H]2CSC(=O)N2Cc2ccc(OC)cc2)C1` (mixture of isomers)?
Answer: selectivity ratio [2]: 1; selectivity ratio [3]: 1; CC50 (HepG2): 111 µM; CC50 (HEK293): 103 µM; EC50 [1]: 66 µM; EC50 [4]: > 100 µM

Question: Which EC50 [1] does the source give for `COc1ccc(CN2C(=O)SC[C@H]2C2(OC)CC(OC(=O)c3cccc(I)c3)CCO2)cc1` (mixture of isomers) here?
Answer: 49 µM

Question: What does the source list for `COc1ccc(CN2C(=O)SC[C@H]2C2(OC)CC(OC(=O)c3ccccc3C3=CCCCC3)CCO2)cc1` (mixture of isomers)?
Answer: selectivity ratio [2]: 15; selectivity ratio [3]: 14; CC50 (HepG2): 123 µM; CC50 (HEK293): 109 µM; inhibition at 1.5 h, 100 µM (G-actin polymerization [5]): < 10%; inhibition at 1.5 h, 10 µM (G-actin polymerization [6]): < 10%; EC50 [1]: 7 µM; EC50 [4]: 16 µM

Question: What does the source list for `COc1ccc(CN2C(=O)SC[C@H]2C2(OC)CC(OC(=O)c3ccccc3-c3cccc4ccccc34)CCO2)cc1` (mixture of isomers)?
Answer: selectivity ratio [2]: 15; selectivity ratio [3]: 17; CC50 (HepG2): 90 µM; CC50 (HEK293): 99 µM; inhibition at 1.5 h, 100 µM (G-actin polymerization [5]): < 10%; inhibition at 1.5 h, 10 µM (G-actin polymerization [6]): < 10%; EC50 [1]: 7 µM; EC50 [4]: 16 µM

Question: For `COc1ccc(CN2C(=O)SC[C@H]2C2(OC)CC(OC(=O)c3ccccc3I)CCO2)cc1` (mixture of isomers), which inhibition at 1.5 h, 100 µM (G-actin polymerization [5]) is on record?
Answer: < 10%

Question: And the inhibition at 1.5 h, 10 µM (G-actin polymerization [6])?
Answer: < 10%

Question: What about the EC50 [1] of the same compound?
Answer: 17 µM

Question: With `CCC/C=C/c1ccccc1C(=O)OC1CCOC(OC)([C@@H]2CSC(=O)N2Cc2ccc(OC)cc2)C1` (mixture of isomers) as the compound, how does the EC50 [1] read?
Answer: 49 µM

Question: Which EC50 [1] does the source give for `COc1ccc(CN2C(=O)SC[C@H]2C2(OC)CC(OC(=O)C3CCCC3)CCO2)cc1` (mixture of isomers) here?
Answer: 66 µM

Question: What about the EC50 [4] of the same compound?
Answer: > 100 µM

Question: Which EC50 [1] does the source give for `COc1ccc(CN2C(=O)SC[C@H]2C2(OC)CC(OC(=O)c3ccc(-c4cccs4)cc3)CCO2)cc1` (mixture of isomers) here?
Answer: 24 µM

Question: Which EC50 [1] does the source give for `COc1ccc(CN2C(=O)SC[C@H]2C2(OC)CC(OC(=O)c3ccccc3)CCO2)cc1` (mixture of isomers) here?
Answer: 31 µM

Question: For `COc1ccc(CN2C(=O)SC[C@H]2C2(OC)CC(OC(=O)c3ccc(C)cc3-c3cccs3)CCO2)cc1` (mixture of isomers), which EC50 [1] is on record?
Answer: 15 µM

Question: Which inhibition at 1.5 h, 100 µM (G-actin polymerization [5]) does the source give for `COc1ccc(CN2C(=O)SC[C@H]2C2(OC)CC(OC(=O)c3ccccc3-c3cccs3)CCO2)cc1` (mixture of isomers) here?
Answer: < 10%

Question: And the inhibition at 1.5 h, 10 µM (G-actin polymerization [6])?
Answer: < 10%

Question: What about the EC50 [1] of the same compound?
Answer: 7 µM

Question: What about the EC50 [4] of the same compound?
Answer: 19 µM

Question: For `COc1ccc(CN2C(=O)SC[C@H]2C2(OC)CC(OC(=O)c3cccc(-c4cccs4)c3)CCO2)cc1` (mixture of isomers), which EC50 [1] is on record?
Answer: 18 µM

Question: With `C/C1=C/C(=O)O[C@@H]2C[C@@H](CC[C@H](C)/C=C\CC1)O[C@@](O)([C@@H]1CSC(=O)N1)C2` [LATRUNCULIN B] as the compound, how does the inhibition at 1.5 h, 100 µM (G-actin polymerization [5]) read?
Answer: 100%

Question: And the inhibition at 1.5 h, 10 µM (G-actin polymerization [6])?
Answer: 100%

Question: And the EC50 [1]?
Answer: 44 µM
